ChEMBL document CHEMBL3425449, “Identification of MK-8133: An orexin-2 selective receptor antagonist with favorable development properties” (Bioorg Med Chem Lett, 2015)
pIC50, pKi: −log10 of the molar value. ≈ marks a conversion by molar mass, not a printed value.

Key:
[1] = biological target: T1, Orexin/Hypocretin receptor type 1 (Homo sapiens, UniProt O43613); test: Displacement of [3H]-(S)-N-(biphenyl-2-yl)-1-(2-(1-methyl-1H-benzo[d]imidazol-2-ylthio)acetyl)pyrrolidine-2-carboxamide from human OX1R expressed in CHOK1 cells by radioligand binding assay; format: cell-based, CHO-K1
T1 sequence (O43613 whole entry): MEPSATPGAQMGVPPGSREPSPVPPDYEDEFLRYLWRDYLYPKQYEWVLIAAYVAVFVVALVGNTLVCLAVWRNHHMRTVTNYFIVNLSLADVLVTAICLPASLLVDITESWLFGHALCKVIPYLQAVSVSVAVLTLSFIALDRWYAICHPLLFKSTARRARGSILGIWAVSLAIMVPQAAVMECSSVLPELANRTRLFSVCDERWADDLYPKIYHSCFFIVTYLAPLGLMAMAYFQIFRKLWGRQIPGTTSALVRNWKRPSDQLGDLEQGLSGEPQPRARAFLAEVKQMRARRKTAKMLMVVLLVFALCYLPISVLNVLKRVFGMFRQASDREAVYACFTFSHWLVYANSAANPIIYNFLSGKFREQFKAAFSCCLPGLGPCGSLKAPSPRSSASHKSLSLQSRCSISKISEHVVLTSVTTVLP
Procedure, shortened: (§1)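 Radioligand competition binding on membranes from CHO-K1 cells overexpressing the human orexin receptor.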

CHO-K1 = test: Selectivity index, ratio of IC50 for human OX1R expressed in CHOK1 cells to IC50 for human OX2R expressed in CHOK1 cells by FLIPR assay; format: cell-based
Procedure, shortened: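 Ratio of OX1R FLIPR IC50 to OX2R FLIPR IC50. Both come from Ca2+-flux assays on human orexin receptors expressed in CHO-K1 cells, each averaged over n ≥ 2 experiments.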

Orexin receptor type 2 [2] = biological target: T2, Orexin receptor type 2 (Homo sapiens, UniProt O43614); test: Displacement of [3H]-(S)-N-(2-(1H-pyrrol-1-yl)phenyl)-1-(2-(1-methyl-1H-benzo[d]imidazol-2-ylthio)acetyl)pyrrolidine-2-carboxamide from human OX2R expressed in CHOK1 cells by radioligand binding assay; format: cell-based, CHO-K1; procedure, shortened: as §1
T2 sequence (O43614 whole entry): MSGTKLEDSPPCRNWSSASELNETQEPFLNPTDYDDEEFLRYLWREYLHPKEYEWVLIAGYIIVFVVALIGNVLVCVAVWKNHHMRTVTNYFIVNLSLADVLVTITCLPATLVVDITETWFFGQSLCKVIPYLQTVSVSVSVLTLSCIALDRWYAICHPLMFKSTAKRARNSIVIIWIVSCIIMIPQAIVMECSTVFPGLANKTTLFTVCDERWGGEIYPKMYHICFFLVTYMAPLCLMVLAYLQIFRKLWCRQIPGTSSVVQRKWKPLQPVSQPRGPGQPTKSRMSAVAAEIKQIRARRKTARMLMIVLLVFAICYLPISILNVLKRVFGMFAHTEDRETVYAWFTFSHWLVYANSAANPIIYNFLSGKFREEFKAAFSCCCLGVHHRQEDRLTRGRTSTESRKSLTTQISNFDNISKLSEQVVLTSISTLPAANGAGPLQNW

Orexin receptor type 2 [3] = biological target: T2, Orexin receptor type 2; test: Antagonist activity against human OX2R expressed in CHOK1 cells assessed as inhibition of orexin A-induced […] Ca2+ mobilization by FLIPR assay; format: functional, cell-based, CHO-K1
Procedure, shortened: (§2)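 Cell-based FLIPR assay measuring Ca2+ flux as the functional read-out of orexin receptor antagonism. Target is the human orexin receptor expressed in CHO-K1 cells.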

[4] = biological target: T1, Orexin/Hypocretin receptor type 1; test: Antagonist activity against human OX1R expressed in CHOK1 cells assessed as inhibition of orexin A-induced […] Ca2+ mobilization by FLIPR assay; format: functional, cell-based, CHO-K1; procedure, shortened: as §2
[5] = Intrinsic clearance in human microsomes; format: ADME, Microsome
[6] = Lipophilicity, log D of the compound by HPLC method; format: physicochemical
[7] = Solubility of the compound at pH 7; format: physicochemical; details: buffer
[8] = Half life in dog at 10 mg/kg, po or 2 mg/kg, iv; format: ADME, organism-based, Canis lupus familiaris; details: in vivo
Procedure, shortened: (§3)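 Dog pharmacokinetics determined after intravenous and oral administration.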

[9] = Oral bioavailability in dog at 10 mg/kg; format: ADME, organism-based, Canis lupus familiaris; details: in vivo; procedure, shortened: as §3
[10] = Half life in Wistar Han rat at 10 mg/kg, po or 2 mg/kg, iv; format: ADME, organism-based; details: in vivo
Procedure, shortened: (§4)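 Pharmacokinetics in Wistar Han rats (n = 2) after intravenous and oral dosing. Oral dose was 10 mg/kg in PEG400:Tween80/water 40:10:50. IV dose was 2 mg/kg in DMSO/PEG400/water 20:60:20.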

[11] = Clearance in Wistar Han rat at 10 mg/kg, po or 2 mg/kg, iv; format: ADME, organism-based; details: in vivo; procedure, shortened: as §4
[12] = Oral bioavailability in Wistar Han rat at 10 mg/kg; format: ADME, organism-based; details: in vivo; procedure, shortened: as §4
[13] = Volume of distribution at steady state in Wistar Han rat at 10 mg/kg, po or 2 mg/kg, iv; format: ADME, organism-based; details: in vivo, read-out: Vdss; procedure, shortened: as §4
[14] = Clearance in dog at 10 mg/kg, po or 2 mg/kg, iv; format: ADME, organism-based, Canis lupus familiaris; details: in vivo; procedure, shortened: as §3
[15] = Volume of distribution at steady state in dog at 10 mg/kg, po or 2 mg/kg, iv; format: ADME, organism-based, Canis lupus familiaris; details: in vivo, read-out: Vdss; procedure, shortened: as §3
Plasma [16] = test: Stability in rat plasma; format: ADME, cell-free
Plasma [17] = test: Stability in human plasma; format: ADME, cell-free

Structure (SMILES) | pKi [1] | Ratio IC50 (CHO-K1) | pKi (Orexin receptor type 2 [2]) | pIC50 (Orexin receptor type 2 [3]) | pIC50 [4] | further results
CCc1ccnc(O[C@@H]2CC[C@@H](C)N(C(=O)c3ccccc3-n3nccn3)C2)c1 | 7.24 | 28 | 9.22 | 7.96 | 6.51 | 
Cc1ccnc(O[C@@H]2CC[C@@H](C)N(C(=O)c3ccccc3-n3nccn3)C2)c1 | 6.78 | 49 | 8.59 |  | 6.10 | 
C[C@@H]1CC[C@@H](Oc2cc(N(C)C)ccn2)CN1C(=O)c1ccccc1-n1nccn1 | 5.85 | 12 | 8.35 | 6.89 | 5.82 | 
C[C@@H]1CC[C@@H](Oc2ccccn2)CN1C(=O)c1ccccc1-n1nccn1 | 4.85 |  | 5.62 |  |  | 
CSc1ccnc(O[C@@H]2CC[C@@H](C)N(C(=O)c3ccccc3-n3nccn3)C2)c1 | 7.41 | 16 | 9.70 | 8.17 | 6.96 | 
C[C@@H]1CC[C@@H](Oc2cc(I)ccn2)CN1C(=O)c1ccccc1-n1nccn1 | 7.23 | 57 | 9.40 | 8.14 |  | 
C[C@@H]1CC[C@@H](Oc2cc(-c3ccccc3)ccn2)CN1C(=O)c1ccccc1-n1nccn1 | 6.44 | 54 | 8.42 | 7.35 | 5.62 | 
COC(=O)c1ccnc(O[C@@H]2CC[C@@H](C)N(C(=O)c3ccccc3-n3nccn3)C2)c1 | 6.51 | 82 | 8.41 | 7.66 | 5.74 | 
C[C@@H]1CC[C@@H](Oc2cc(C(=O)N(C)C)ccn2)CN1C(=O)c1ccccc1-n1nccn1 | 6.33 | > 105 | 8.19 | 7.02 | < 5.00 | 
C[C@@H]1CC[C@@H](Oc2cc(S(C)(=O)=O)ccn2)CN1C(=O)c1ccccc1-n1nccn1 | 6.46 | 33 | 9.05 | 7.80 | 6.29 | 
C#Cc1ccnc(O[C@@H]2CC[C@@H](C)N(C(=O)c3ccccc3-n3nccn3)C2)c1 | 7.31 | 23 | 9.22 | 8.00 | 6.62 | 
C[C@@H]1CC[C@@H](Oc2cc(C#N)ccn2)CN1C(=O)c1ccccc1OC(F)F |  | > 314 |  | 7.43 | < 5.00 | CLint scaled [5]: 43 mL/min/kg; logD [6]: ND(Insoluble); solubility [7]: Insoluble
COc1ccnc(O[C@@H]2CC[C@@H](C)N(C(=O)c3ccccc3-n3nccn3)C2)c1 | 6.85 | 49 | 8.89 |  |  | 
Cc1ccc(O[C@@H]2CC[C@@H](C)N(C(=O)c3ccccc3-n3nccn3)C2)nc1 | 7.43 | 16 | 8.59 | 8.05 | 6.85 | 
C[C@@H]1CC[C@@H](Oc2cc(C#N)ccn2)CN1C(=O)c1ccccc1-n1nccn1 | 6.08 | 293 |  | 7.89 | 5.42 | CLint scaled [5]: 16 mL/min/kg; logD ([6]; read-out: logD): 3; half-life [8]: 1.1 h; bioavailability [9]: 13%; half-life [10]: 1.7 h; solubility ([7]; read-out: solubility): 148 µM (≈ 57.5 µg/mL); clearance [11]: 18 mL/min/kg; bioavailability [12]: 17%; Vd [13]: 1.7 L/kg; clearance [14]: 27 mL/min/kg; Vd [15]: 1.5 L/kg
Cc1cccc(O[C@@H]2CC[C@@H](C)N(C(=O)c3ccccc3-n3nccn3)C2)n1 | 7.92 | 23 | 8.12 | 7.48 | 6.13 | 
C[C@@H]1CC[C@@H](Oc2cc(Cl)ccn2)CN1C(=O)c1ccccc1-n1nccn1 | 6.92 | 51 | 8.85 | 7.96 |  | 
Cc1nc(-c2ccccc2C(=O)N2C[C@H](Oc3cc(C#N)ccn3)CC[C@H]2C)no1 |  | 361 |  | 7.60 | 5.08 | CLint scaled [5]: 23 mL/min/kg; logD ([6]; read-out: logD): 3; half-life [8]: 1.5 h; bioavailability [9]: 54%; half-life [10]: 1.3 h; solubility ([7]; read-out: solubility): 162 µM (≈ 65.4 µg/mL); clearance [11]: 30 mL/min/kg; bioavailability [12]: 26%; Vd [13]: 1.3 L/kg; clearance [14]: 4.6 mL/min/kg; Vd [15]: 0.54 L/kg
C[C@@H]1CC[C@@H](Oc2cc(C#N)ccn2)CN1C(=O)c1ccccc1CC(F)(F)F |  | > 312 |  | 7.49 | < 5.00 | CLint scaled [5]: 132 mL/min/kg; logD ([6]; read-out: logD): 3.6; solubility ([7]; read-out: solubility): 95 µM (≈ 38.3 µg/mL)
Cc1cccnc1O[C@@H]1CC[C@@H](C)N(C(=O)c2ccccc2-n2nccn2)C1 | 5.32 |  | 6.21 |  |  | 
CC(C)OC(=O)c1ccccc1C(=O)N1C[C@H](Oc2cc(C#N)ccn2)CC[C@H]1C |  | 87 |  | 7.42 | 5.48 | logD ([6]; read-out: logD): 3.6; solubility ([7]; read-out: solubility): 115 µM (≈ 46.9 µg/mL)
C[C@@H]1CC[C@@H](Oc2cc(C(F)(F)F)ccn2)CN1C(=O)c1ccccc1-n1nccn1 | 7.19 | 21 | 9.70 |  | 6.43 | 
C[C@@H]1CC[C@@H](Oc2cc(F)ccn2)CN1C(=O)c1ccccc1-n1nccn1 | 6.37 | 68 | 8.41 |  |  | 
C[C@@H]1CC[C@@H](Oc2cc(Br)ccn2)CN1C(=O)c1ccccc1-n1nccn1 | 6.89 | 37 | 8.74 | 8.00 | 6.42 | 
COC(=O)c1ccccc1C(=O)N1C[C@H](Oc2cc(C#N)ccn2)CC[C@H]1C |  | > 490 |  | 7.68 | 5.00 | CLint scaled [5]: < 16 mL/min/kg; logD ([6]; read-out: logD): 2.9; solubility ([7]; read-out: solubility): 151 µM (≈ 57.3 µg/mL); Stability (Plasma [16]): Unstable; Stability (Plasma [17]): Unstable
CCOC(=O)c1ccccc1C(=O)N1C[C@H](Oc2cc(C#N)ccn2)CC[C@H]1C |  | 349 |  | 7.68 | 5.15 | CLint scaled [5]: 37 mL/min/kg; logD ([6]; read-out: logD): 3.2; solubility ([7]; read-out: solubility): 121 µM (≈ 47.6 µg/mL)
